An excerpt weighted towards active compounds, which were near 1.5% of everything screened.
HEK293 NFkB inh – inhibitors of PMA/ionomycin-induced NF-kB reporter, primary screen, antigen receptor NF-kB inhibitor project, cell-based, HEK-293 luciferase reporter, luminescence. HEK-293 NF-kB luciferase reporter. inhibition, % at 3 µM. actives 0.21% (n = 62,000);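 active = inhibition above the mean of all tested compounds plus 3 SD, cut at about 40% in these data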;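 also: 0% = stimulated DMSO wells and 100% = 10 µM reference inhibitor 5653914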
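Timing: 1 h pretreatment, 16 h stimulation, 37 °C; system: HEK-293 cells with stable firefly luciferase reporter driven by four HIV NF-kB elements; doses: 3 µM once, 0.30% DMSO; measured by: luciferase luminescence; control set: DMSO and 10 µM reference inhibitor; repeats: single test; reagent: PMA plus ionomycin mix as NF-kB-activating stimulus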
PLK1 inh – human PLK1 kinase inhibitors, primary screen, biochemical, TR-FRET; AID 619, 2007; Serine/threonine-protein kinase PLK1 (Homo sapiens), P53350; recombinant PLK1 kinase, TR-FRET peptide phosphorylation; inhibition, % at 10 µM; actives 0.53% (n = 97,000);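 active = inhibition of 50% or more in the single-concentration screen; inactive = inhibition below 50%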;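 also: 0% = DMSO max control and 100% = H-89 dihydrochloride min control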
AP complement – alternative complement pathway inhibitors, primary screen, biochemical, ELISA, human serum, orthogonally pooled compounds. actives 0.08% (n = 62,000). inhibition, % at 5 µM. LPS-coated ELISA, C3 deposition; tested in compound mixtures;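 active = inhibition above 30% in each of the two pooled mixtures holding the compound, so the lower value exceeds 30%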;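 also: 0% = serum in Mg-EGTA without compound and 100% = EDTA serum blank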
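Assay system: human serum alternative complement pathway, C3 deposition on LPS-coated wells; Dosing: 5 µM per compound in ten-compound mixtures; Detection: Anti-C3 ELISA, OD 450 nm; Buffer or medium: Mg2+-EGTA GVB++ buffer containing human serum at 1:15 dilution; Timing: 1 h at 37 °C; Replication: two different pools per compound.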
Pyk2 oligo antag – antagonists of Pyk2 self-association, primary screen, Q293 cells, FERM NanoBiT luminescence, HTS | active compounds read low | AID 1347419, 2020 | z-score (the deposit names both 25 µM and 10 µM) | actives 0.83% (n = 99,000) | Protein-tyrosine kinase 2-beta (Homo sapiens), Q14289;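 active = Z-score of -3 or lower, scaled per plate to the spread of control and sample wells; inactive = z-score above -3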;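 also: negative z-score means lost luminescence so less FERM oligomerization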
HePTP inh – inhibitors of human HePTP phosphatase, primary screen, biochemical, absorbance, leukemia target; Tyrosine-protein phosphatase non-receptor type 7 (Homo sapiens), P35236; recombinant HePTP phosphatase activity, OD absorbance; inhibition, % at 20 µM; actives 0.64% (n = 110,000); in the data active = inhibition above about 50%;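 also: plate controls were vehicle for no effect and reference inhibitor for full effect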
Target sequence (P35236 whole entry, looked up): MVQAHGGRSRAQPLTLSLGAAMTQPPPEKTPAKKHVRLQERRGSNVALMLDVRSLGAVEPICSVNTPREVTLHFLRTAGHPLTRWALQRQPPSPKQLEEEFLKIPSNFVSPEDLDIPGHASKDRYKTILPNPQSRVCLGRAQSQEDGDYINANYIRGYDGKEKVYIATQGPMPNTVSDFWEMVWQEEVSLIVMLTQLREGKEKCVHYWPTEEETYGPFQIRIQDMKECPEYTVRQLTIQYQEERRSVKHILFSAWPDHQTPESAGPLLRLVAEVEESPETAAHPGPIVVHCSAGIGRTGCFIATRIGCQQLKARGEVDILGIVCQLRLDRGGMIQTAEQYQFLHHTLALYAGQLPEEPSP
Plk1 PBD FP – Plk1 polo box domain binding inhibitors, primary screen, biochemical, fluorescence polarization; Serine/threonine-protein kinase PLK1 (Homo sapiens), P53350; Plk1 PBD phosphopeptide binding; inhibition, %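 (tested at about 20 µM)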; actives 0.13% (n = 97,000); AID 693, 2007; in the data active = inhibition above about 34%, passing the limit was not always enough
PLK1 confirm – PLK1 kinase activity inhibitors, confirmation, biochemical, TR-FRET, duplicate runs | inhibition, % at 10 µM | shares compounds with PLK1 inh | recombinant PLK1 kinase, TR-FRET peptide phosphorylation | actives 20% (n = 210);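 active = inhibition at or above 50% in each of two repeat confirmation tests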;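 also: 0% = DMSO max control and 100% = H-89 kinase-blocked min control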
Plk1 interf – compound interference with Plk1 assay readout, artefact control for Plk1 kinase inhibitor project, biochemical, TR-FRET, compound added post-reaction. shares compounds with PLK1 inh. inhibition (interference), % at 10 µM. 210 tested, under 10 active;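 active = both duplicate runs show 50% or greater inhibition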;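 also: 0% = DMSO max control and 100% = H-89 min control inhibited reaction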
An asterisk follows results filed as active; . = no result given.

SMILES	HEK293 NFkB inh	PLK1 inh	AP complement	Pyk2 oligo antag	HePTP inh	Plk1 PBD FP	PLK1 confirm	Plk1 interf
CS(=O)(=O)N(CC(=O)O)c1ccccc1F	.	.	.	.	-13	.	.	.
O=C(NCc1ccc2c(c1)OCO2)c1ccc(CS(=O)(=O)c2ccc(Br)cc2)o1	12	76*	13	.	11	17	-6	-46
Cc1ccc(C(=O)n2cnnc2N)cc1	.	3	.	0.57	.	-10	.	.
Cc1ncc([N+](=O)[O-])n1CCOC(=O)Nc1ccc(Cl)c(Cl)c1	.	84*	.	-0.27	6	10	71*	-55
Cc1cccc(NC(=O)/C(=C\c2cccs2)NC(=O)c2cccs2)c1	.	.	.	.	-11	.	.	.
Nc1ncnc(Nc2cccc(C(F)(F)F)c2)n1	.	77*	.	-0.39	.	0	74*	-44
COc1cccc(C(=O)n2cnnc2N)c1OC	21	128*	-1	-0.34	5	-7	1	-56
CCOc1c(Br)ccc2c1sc1nc[nH]c(=O)c12	7	76*	-7	0.2	-8	-6	68*	-56
Cc1ccc(-c2c(CCC(C)(O)c3ccccc3)oc3ccccc23)o1 (centres undefined)	.	.	.	.	-14	.	.	.
C=C(C)c1cccc(C(C)(C)NC(=O)N2CCN(c3ccccn3)CC2)c1	4	74*	20	.	4	8	-9	-58
COc1ccccc1-c1c(C(F)(F)F)oc2cc(OCC(=O)O)ccc2c1=O	.	.	.	.	4	.	.	.
CC1=NN(c2ccc(S(N)(=O)=O)cc2)C(=O)/C1=C\c1ccc(-c2ccc([N+](=O)[O-])cc2)o1	.	.	.	.	7	.	.	.
N#Cc1c(-c2cc(Br)cs2)c2c(=O)[nH]c(=O)[nH]c2[nH]c1=O	.	.	.	.	-2	.	.	.
O=C(Nc1ccccc1)Nc1nccs1	.	93*	.	-0.24	5	0	6	-53
Cc1ccc(C(=O)O)cc1S(=O)(=O)N1CCSCC1	8	82*	10	0.58	7	-1	-7	-57
Nc1[nH]ncc1N=Nc1ccc(Cl)cc1	.	83*	.	-0.88	.	-6	75*	-59
C/C=C/Cn1c(SCCCc2ccccc2)nc2c1c(=O)[nH]c(=O)n2C	-1	-9	7	.	6	-5	.	.
COc1ccc(/C=C2\SC(=O)N(CCC(=O)N3CCCCC3)C2=O)cc1OC	.	.	.	.	8	.	.	.
O=C(CCC(=O)c1ccc(Cl)cc1)OCC(=O)c1ccccc1	.	126*	.	1	.	-15	-2	-53
Nc1ccc2c(c1)C(=O)c1ccccc1C2=O	.	.	.	.	-4	.	.	.
O=c1[nH]c(=O)n(-c2ccccc2Cl)c(O)c1C=Nc1ccc(Cl)cc1	.	.	.	.	7	.	.	.
O=C1/C(=C/C=C/c2ccccc2)SC(=S)N1CCS(=O)(=O)O	.	.	.	.	-15	.	.	.
O=C(c1oc(=O)c2ccccc2c1-c1ccccc1)N1CCC(O)CC1	14	78*	4	.	8	29	4	-52
CC(C)n1c(SCc2ccccc2F)nc2c1c(=O)n(C)c(=O)n2C	4	78*	20	.	1	-19	-10	-61
COc1ccccc1Nc1ncnc2nc[nH]c12	.	84*	.	-0.32	.	-2	79*	-50
SMILES	HEK293 NFkB inh	PLK1 inh	AP complement	Pyk2 oligo antag	HePTP inh	Plk1 PBD FP	PLK1 confirm	Plk1 interf
COc1ccc(-c2cc(-c3ccc(Cl)cc3)c(C#N)c(N)n2)cc1	.	.	.	.	6	.	.	.
COc1ccc(C(=O)N2CCOCC2)cc1Br	14	130*	1	0.2	-1	-28	-12	-49
Cc1[nH]n(-c2ccccc2)c(=O)c1C(C[N+](=O)[O-])c1ccc(Br)cc1 (centres undefined)	.	101*	.	-1.3	.	2	-6	-49
CCc1ccccc1N1CC23C=CC(O2)C(C(=O)OCC(C)C)C3C1=O (centres undefined)	-4	72*	11	.	-1	6	-9	-52
CN=c1scc(C)n1/N=C/c1ccc(O)c(O)c1O	.	82*	.	-0.7	.	22	85*	70*
CCC(C)(C)NC(=O)C(c1ccco1)N(C(=O)CNC(=O)c1cccs1)c1cccnc1 (centres undefined)	.	109*	.	-0.87	.	-21	-14	-62
Cc1sc2ncn(C(C)C(=O)OC3CCCCC3)c(=O)c2c1C (centres undefined)	.	-10	.	-0.93	.	-11	.	.
CCOC(=O)c1ccc(NC(=O)c2ccc(I)cc2)cc1	.	.	.	.	-5	.	.	.
Cc1cc2nc(-c3ccc(C)c(NC(=O)c4ccco4)c3)oc2cc1C	.	.	.	.	13	.	.	.
CCOc1ccc(N2Nc3n[nH]c(N)c3N2)cc1	.	78*	.	-1.8	.	-3	68*	-51
c1ccc(-c2noc(CN3CCN(c4ccccc4)CC3)n2)cc1	-20	73*	20	.	-6	15	-6	-52
Cc1ccc(C2=NN(C(=S)Nc3ccccc3)C(c3ccco3)C2)cc1 (centres undefined)	.	-14	.	-0.15	.	-13	.	.
COC(=O)c1c(-c2ccc(Br)cc2)noc1N	.	77*	.	-1.1	.	6	63*	-51
CC1CCN(CC(C)OC(=O)c2ccc3c(c2)OCCO3)CC1 (centres undefined)	10	70*	14	.	8	-7	-6	-52
C=CCc1cc(C)ccc1OCCn1ccnc1	.	86*	.	1.3	.	9	-7	-61
O=C(O)CSc1nnc(-c2ccncc2)n1-c1ccc(Cl)cc1	.	-7	.	-0.67	.	1	.	.
CCN1CCN(CC(=O)Nc2ccc3c(c2)OCCO3)C(=O)C1=O	11	73*	17	.	1	-32	-3	-55
CCOc1cc(C2C(C(=O)OC)=C(C)N=C3SC(C)C(=O)N32)ccc1OC(C)=O (centres undefined)	11	-10	-4	-0.34	0	2	.	.
COc1ccccc1OCC(=O)Nc1ccc(Nc2ccccc2)cc1	.	.	.	.	9	.	.	.
O=C(Cn1nc(Cc2cccnc2)c2ccccc2c1=O)NCc1ccc2c(c1)OCO2	22	72*	22	.	9	6	21	-49
Cc1cc(S(=O)(=O)N2CCN(c3c(C)cccc3C)CC2)ccc1F	9	-14	.	-0.5	.	14	.	.
CC(C)(C)NC(=O)CC(c1ccccc1)c1ccccc1O (centres undefined)	.	-15	.	0.28	.	-3	.	.
CCOC(=O)c1c(NC(=O)/C=C\C(=O)O)sc2c1CCC(CC)C2 (centres undefined)	.	.	.	.	0	.	.	.
CC1(C)NC(=O)N(CC(O)COc2ccc(Cl)cc2)C1=O (centres undefined)	.	.	.	.	-3	.	.	.
O=C(Nc1ccccc1)Nc1nnc(-c2ccc(Cl)cc2Cl)s1	.	.	.	.	9	.	.	.
